Measured values from different studies.
Each line is one published result; the experiments were not run side by side.
BTK: Tyrosine-protein kinase BTK (BTK, Homo sapiens, UniProt Q06187)
BTK R28H: Tyrosine-protein kinase BTK (BTK, Homo sapiens, UniProt Q06187, R28H)

Structure (SMILES)	target	effect on	action	technique	concentration	endpoint	result
Cc1cnc(NC2CCOCC2)nc1-n1cnc(C(=O)NC(CN)c2cc(F)cc(Cl)c2)c1 (stereo not drawn)	BTK	enzyme activity	inhibitor	radiometric	1 µM	remaining activity	102%
COc1cc(Cl)c(C(=O)N[C@@H](CN[C@H]2CC[C@@H](N)CC2)Cc2ccc(C#N)cc2)cc1-c1ccc(CN[C@H](C)c2ccc(C)cc2)o1	BTK	enzyme activity	inhibitor		1 µM	remaining activity	114%
CNC(=O)c1ccc(Nc2ncc(C(F)(F)F)c(NCc3nccnc3N(C)S(C)(=O)=O)n2)cc1	BTK	cell-free assay		competition with immobilised ligand	0.1 µM	remaining binding	83%
Nc1ncnc2occ(-c3ccc(NC(=O)Nc4cc(C(F)(F)F)ccc4F)cc3)c12	BTK	cell-free assay			20 µM	remaining signal	26%
Oc1cccc(-c2nc(N3CCOCC3)c3oc4ncccc4c3n2)c1	BTK	cell-free assay			0.5 µM	remaining signal	95.2%
O=C(Nc1cnn(-c2csc(C(=O)NC3COC3)c2)c1)Nc1c(F)cccc1Cl	BTK	enzyme activity	inhibitor		5 µM	remaining activity	89.3%
Nc1nc(NC2CCCCC2)sc1C(=O)c1ccccc1	BTK	enzyme activity	inhibitor		10 µM	remaining activity	75%
COc1ccc(F)cc1C(=O)NCc1ccc(-c2nn([C@@H](C)C(F)(F)F)c(N)c2C(N)=O)cc1	BTK	binding		SPR		kon	82000 M⁻¹ s⁻¹
Cc1cc(NC(=O)c2cccc3cc(-c4cccc5[nH]nc(N)c45)ccc23)ccc1F	BTK R28H	enzyme activity	inhibitor		0.1 µM	activity vs control	84%
O=C(NCCCC1CCCCC1)c1ccc(CNC(=O)c2cnn(-c3ccccc3)c2C(F)(F)F)cc1	BTK	cell-free assay		competition with immobilised ligand	0.1 µM	remaining binding	100%
FC(F)c1nc2ccccc2n1-c1nc(N2CCOCC2)nc(N2CCOCC2)n1	BTK	enzyme activity	inhibitor		10 µM	remaining activity	98%
FC(F)(F)c1ccc2c(c1)nc(-c1cccnc1)n2C1CC1	BTK	cell-free assay		competition with immobilised ligand	1 µM	remaining binding	93%
CC(C)(C=C(C#N)C(=O)N1CCC[C@H]1Cn1nc(-c2ccc(Oc3ccccc3)cc2F)c2c(N)ncnc21)N1CCOCC1	BTK	enzyme activity	inhibitor			KI (inactivation)	0.014 µM
Cc1noc([C@H]2C[C@@H](c3ccc(C(F)(F)F)cc3)CN(C(=O)N3CCS(=O)(=O)C3)C2)n1	BTK	cell-free assay		competition with immobilised ligand	1 µM	remaining binding	96%
COc1cc(/C=C/C(=O)CC(=O)/C=C/c2ccc(O)c(OC)c2)ccc1O	BTK	enzyme activity	inhibitor		1 µM	activity vs control	90%
COc1cc2c(N3CCN(C(=O)Nc4ccc(OC(C)C)cc4)CC3)ncnc2cc1OCCCN1CCCCC1	BTK	cell-free assay			0.5 µM	remaining signal	102%
COc1cc(Nc2cnc(C#N)c(O[C@H](C)CN(C)C)n2)ncc1-c1cnn(C)c1	BTK	enzyme activity	inhibitor	radiometric	1 µM	remaining activity	88%
O=C1NC(=O)c2cc(Nc3ccc(F)cc3)c(Nc3ccc(F)cc3)cc21	BTK	cell-free assay			0.5 µM	remaining signal	94.3%
C=CC(=O)N1CCC[C@@H]1Cn1nc(-c2ccc(Oc3ccccc3)cc2F)c2c(N)ncnc21	BTK	enzyme activity	inhibitor			kinact/KI	1.9e+06 M⁻¹ s⁻¹
O=C(NCc1ncc(C(F)(F)F)cc1Cl)c1ccc2c(c1)C1(CCS(=O)(=O)CC1)[C@@H](C1CC1)N2S(=O)(=O)c1ccc(F)cc1	BTK	cell-free assay		competition with immobilised ligand	1 µM	remaining binding	73%
NC(=O)[C@H]1CCN(c2ncnc(N)c2F)C[C@@H]1N1CCC[C@@H](Nc2cc(Cl)cc(C(F)(F)F)c2)C1=O	Tyrosine-protein kinase BTK (BTK, Homo sapiens, UniProt Q06187, C481S)	binding in cells				residence time	16 min
N#CC1(c2ccccn2)CCN(Cc2cc(C(=O)N3CCCC3)c(=O)n3ccccc23)CC1	BTK	cell-free assay		competition with immobilised ligand	1 µM	remaining binding	100%
CC(C)(C)c1nc2c(s1)c1nc(N)ncc1c1ccc(NS(=O)(=O)c3c(F)cccc3F)c(F)c12	BTK	enzyme activity	inhibitor	radiometric	1 µM	remaining activity	75%
Cc1cc(NC(=O)c2cccc(S(F)(F)(F)(F)F)c2)cc(-n2ccn3nc(-c4cccnc4)cc23)c1	BTK	cell-free assay		competition with immobilised ligand	1 µM	remaining binding	83.8%
Cc1ccc(NC(=O)c2ccc(C)c(C(F)(F)F)c2)cc1C#Cc1nn(C2CCC(O)CC2)c2ncnc(N)c12 (stereo not drawn)	BTK R28H	cell-free assay			10 µM	remaining signal	71%
CS(=O)(=O)N1CCCC(NC(=O)[C@H](CCC2CCCCC2)NC(=O)c2ccc(CNC(=O)c3cnc4ccccn34)cc2)C1 (stereo partly drawn)	BTK	cell-free assay		competition with immobilised ligand	0.1 µM	remaining binding	100%
CC(C)(C)C(=O)c1sc(NC2CCCCC2)nc1N	BTK	enzyme activity	inhibitor		10 µM	remaining activity	79%
